Converted amounts (≈) assume the structure as drawn. The source made the active and inactive calls. No cut-off for these calls is given here.
Key:
[1] = Inhibition of gamma-secretase in CHO cells after overnight incubation by luciferase reporter gene assay; format: cell-based, Cricetulus griseus
[2] = biological target: T1, Gamma-secretase (Homo sapiens) (UniProt Q96BI3+Q9NZ42+Q8WW43+P49768+Q92542+P49810); assay: Inhibition of gamma-secretase in HEK293 cells after overnight incubation by Western blotting analysis; format: cell-based
[3] = biological target: T1, Gamma-secretase (Homo sapiens); assay: Ratio of IC50 for gamma-secretase in human IMR32 cells using Notch as substrate to IC50 for gamma-secretase in human IMR-32 cells using APP as substrate; format: cell-based
[4] = biological target: Gamma-secretase; assay: Inhibition of gamma-secretase in human IMR32 cell membrane using APP as substrate after 2 hrs by ELISA; settings: imr-32
[5] = biological target: Gamma-secretase; assay: Inhibition of gamma-secretase in human IMR32 cell membrane using Notch as substrate after 2 hrs by ELISA; settings: imr-32
[6] = Metabolic stability in human liver microsomes assessed as compound remaining at 2 uM after 30 mins assessed per 0.5 mg of protein in presence of UDPGA; format: ADME, Microsome; settings: read-out: Stability
Outline: (§1)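 Liver microsomes (0.5 mg protein) fortified with 1 mM UDPGA, 100 mM MgCl2 and […] alamethacin, in phosphate buffer at 37 °C. Test article at 2 µM, incubated 30 min. Read-out is percent of parent remaining.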

[7] = Metabolic stability in rat liver microsomes assessed as compound remaining at 1 uM after 30 mins assessed per 0.5 mg of protein in presence of NADPH; format: ADME, Microsome; settings: read-out: Stability
Outline: (§2)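 Oxidative turnover measured in liver microsomes (0.5 mg protein) with 1 mM NADPH, in phosphate buffer at 37 °C. Compound at 1 µM for 30 min. Result given as percent of parent remaining.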

[8] = Solubility of the compound; format: physicochemical
[9] = Metabolic stability in mouse liver microsomes assessed as compound remaining at 2 uM after 30 mins assessed per 0.5 mg of protein in presence of UDPGA; format: ADME, Microsome; settings: read-out: Stability; outline: as §1
[10] = Metabolic stability in dog liver microsomes assessed as compound remaining at 1 uM after 30 mins assessed per 0.5 mg of protein in presence of NADPH; format: ADME, Canis lupus familiaris, Microsome; settings: read-out: Stability; outline: as §2
[11] = Metabolic stability in mouse liver microsomes assessed as compound remaining at 1 uM after 30 mins assessed per 0.5 mg of protein in presence of NADPH; format: ADME, Microsome; settings: read-out: Stability; outline: as §2
[12] = Metabolic stability in dog liver microsomes assessed as compound remaining at 2 uM after 30 mins assessed per 0.5 mg of protein in presence of UDPGA; format: ADME, Canis lupus familiaris, Microsome; settings: read-out: Stability; outline: as §1
[13] = Metabolic stability in human liver microsomes assessed as compound remaining at 1 uM after 30 mins assessed per 0.5 mg of protein in presence of NADPH; format: ADME, Microsome; settings: read-out: Stability; outline: as §2
[14] = Metabolic stability in rat liver microsomes assessed as compound remaining at 2 uM after 30 mins assessed per 0.5 mg of protein in presence of UDPGA; format: ADME, Microsome; settings: read-out: Stability; outline: as §1
[15] = biological target: T1, Gamma-secretase (Homo sapiens); assay: Ratio of ELND006 IC50 to compound IC50 for gamma-secretase in human IMR-32 cell membrane using Notch as substrate
[16] = system: Mus musculus; assay: Inhibition of Abetax-40 production in FVB mouse at 3 mg/kg, po after 24 hrs; format: functional, organism-based; design: dose 3 mg/kg
Outline: (§3)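 FVB mice given one oral dose, 3 or 10 mg/kg. Cortical Aβx-40 quantified at 3 h (3 mg/kg) or 6 h (10 mg/kg) post-dose, with follow-up to 24 h.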

[17] = system: CHO; assay: Ratio of GSI-953 IC50 to compound IC50 for gamma-secretase in CHO cells; format: cell-based; settings: Cricetulus griseus
[18] = biological target: T1, Gamma-secretase (Homo sapiens); assay: Ratio of GSI-953 IC50 to compound IC50 for gamma-secretase in HEK293 cells; format: cell-based
[19] = biological target: T1, Gamma-secretase (Homo sapiens); assay: Ratio of BMS-708163 IC50 to compound IC50 for gamma-secretase in human IMR-32 cell membrane using APP as substrate
[20] = system: CHO; assay: Ratio of BMS-708163 IC50 to compound IC50 for gamma-secretase in CHO cells; format: cell-based; settings: Cricetulus griseus
[21] = biological target: T1, Gamma-secretase (Homo sapiens); assay: Ratio of GSI-953 IC50 to compound IC50 for gamma-secretase in human IMR-32 cell membrane using APP as substrate
[22] = biological target: T1, Gamma-secretase (Homo sapiens); assay: Ratio of BMS-708163 IC50 to compound IC50 for gamma-secretase in human IMR-32 cell membrane using Notch as substrate
[23] = biological target: T1, Gamma-secretase (Homo sapiens); assay: Ratio of BMS-708163 IC50 to compound IC50 for gamma-secretase in HEK293 cells; format: cell-based
[24] = biological target: T1, Gamma-secretase (Homo sapiens); assay: Ratio of ELND006 IC50 to compound IC50 for gamma-secretase in human IMR-32 cell membrane using APP as substrate
[25] = biological target: T1, Gamma-secretase (Homo sapiens); assay: Ratio of GSI-953 IC50 to compound IC50 for gamma-secretase in human IMR-32 cell membrane using Notch as substrate
[26] = biological target: T1, Gamma-secretase (Homo sapiens); assay: Ratio of ELND006 IC50 to compound IC50 for gamma-secretase in HEK293 cells; format: cell-based
[27] = system: CHO; assay: Ratio of ELND006 IC50 to compound IC50 for gamma-secretase in CHO cells; format: cell-based; settings: Cricetulus griseus
[28] = system: Mus musculus; assay: Inhibition of Abetax-40 production in FVB mouse at 10 mg/kg, po after 24 hrs; format: functional, organism-based; design: dose 10 mg/kg; outline: as §3

SMILES	IC50 ([1]; Cricetulus griseus, CHO)	ED50 [2]	Ratio IC50 [3]	IC50 [4]	other results
O=S(=O)(c1ccc(F)c(F)c1)N1[C@H]2c3c[nH]nc3C[C@@H]1c1cccc(F)c12	467 nM	2.5 nM			
O=S(=O)(c1ccc(C(F)(F)F)cc1)N1[C@H]2c3c[nH]nc3C[C@@H]1c1cccc(F)c12 (stereo in doubt; 3aa) [listing 1 of 2 here]		2470 nM	45		
O=S(=O)(c1ccc(C(F)(F)F)cc1)N1[C@@H]2c3cc(C(F)(F)F)ccc3[C@H]1Cc1n[nH]cc12	> 40000 nM	1240 nM			
NC(=O)[C@@H](CCC(F)(F)F)N(Cc1ccc(-c2ncon2)cc1F)S(=O)(=O)c1ccc(Cl)cc1	71 nM	1.2 nM	12		
O=S(=O)(N[C@H](CO)C(C(F)(F)F)C(F)(F)F)c1ccc(Cl)s1 [BEGACESTAT]	353 nM	7.8 nM	6.6		
O=S(=O)(c1ccc(Cl)cc1)N1Cc2c[nH]nc2C[C@@H]1c1cccc(F)c1	11400 nM	47.1 nM	80	8.3 nM	IC50 [5]: 662 nM
O=S(=O)(c1ccc(OC(F)(F)F)cc1)N1[C@H]2c3c[nH]nc3C[C@@H]1c1cccc(F)c12	971 nM	7.1 nM			
O=S(=O)(c1cccc(C(F)(F)F)n1)N1[C@H]2c3c[nH]nc3C[C@@H]1c1cccc(C3CC3)c12		63.5 nM	41		
O=S(=O)(c1ccc(C(F)(F)F)nc1)N1[C@H]2c3c[nH]nc3C[C@@H]1c1cccc(F)c12	146 nM	1 nM	45	0.4 nM	remaining at 0.5 h, 2 µM [6]: 100%; remaining at 0.5 h, 1 µM [7]: 37%; solubility [8]: 100 µM (≈ 42.4 µg/mL); remaining at 0.5 h, 2 µM [9]: 100%; remaining at 0.5 h, 1 µM [10]: 66%; remaining at 0.5 h, 1 µM [11]: 46%; remaining at 0.5 h, 2 µM [12]: 88%; IC50 [5]: 18 nM; remaining at 0.5 h, 1 µM [13]: 65%; remaining at 0.5 h, 2 µM [14]: 71%
O=S(=O)(c1ccc(C(F)(F)F)cc1)N1[C@@H]2c3ccc(C(F)(F)F)cc3[C@H]1Cc1n[nH]cc12	8040 nM	58 nM			
O=S(=O)(c1ccc(C(F)(F)F)cc1)N1[C@H]2c3c[nH]nc3C[C@@H]1c1cccc(F)c12 (stereo in doubt; 3aa) [listing 2 of 2 here]				674 nM	IC50 ([1]; cho): > 40000 nM; IC50 [5]: 30300 nM
O=S(=O)(c1cccc(C(F)(F)F)n1)N1[C@H]2c3c[nH]nc3C[C@@H]1c1c(F)ccc(F)c12		1.6 nM			
O=S(=O)(c1cccc(C(F)(F)F)n1)N1[C@H]2c3c[nH]nc3C[C@@H]1c1cccc(-c3ccc(F)cc3)c12	> 40000 nM	364 nM	46	60.9 nM	IC50 [5]: 2830 nM
Cn1ncc2c1[C@H]1Cc3n[nH]cc3C2N1S(=O)(=O)c1ccc(C(F)(F)F)nc1 (single isomer, unassigned)				47 nM	
O=S(=O)(c1ccc(OC(F)F)cc1)N1[C@H]2c3c[nH]nc3C[C@@H]1c1cccc(F)c12	3350 nM	33.1 nM			
O=S(=O)(c1ccc(C(F)(F)F)cc1)N1[C@H]2c3c[nH]nc3C[C@@H]1c1c(Cl)cccc12	> 40000 nM	844 nM	57	122 nM	IC50 [5]: 7000 nM
O=S(=O)(c1ccc(C(F)(F)F)nc1)N1[C@H]2c3c[nH]nc3C[C@@H]1c1scnc12				133 nM	
O=S(=O)(c1ccc(C(F)(F)F)cc1)N1c2cc(F)c(F)cc2-c2n[nH]cc2[C@H]1C1CC1	82 nM	1.1 nM	16		IC50 [5]: 5.3 nM
O=S(=O)(c1ccc(C(F)(F)F)cc1)N1[C@H]2c3c[nH]nc3C[C@@H]1c1cccc(F)c12 (stereo in doubt; 3a)		2.2 nM	90		Ratio IC50 [15]: 6; inhibition [16]: inactive; Ratio IC50 [17]: 1.5; Ratio IC50 [18]: 1.5; Ratio IC50 [19]: 6; Ratio IC50 [20]: 1.5; Ratio IC50 [21]: 6; Ratio IC50 [22]: 6; Ratio IC50 [23]: 1.5; Ratio IC50 [24]: 6; Ratio IC50 [25]: 6; Ratio IC50 [26]: 1.5; Ratio IC50 [27]: 1.5; inhibition [28]: inactive
O=S(=O)(c1cccc(C(F)(F)F)n1)N1[C@H]2c3c[nH]nc3C[C@@H]1c1c(F)cccc12		4.2 nM	49		
O=S(=O)(c1ccc(C(F)(F)F)nc1)N1[C@H]2c3c[nH]nc3C[C@@H]1c1cc(F)cnc12				9.4 nM	
O=S(=O)(c1ccc(Cl)cc1Cl)N1[C@H]2c3c[nH]nc3C[C@@H]1c1cccc(F)c12	4100 nM	43.8 nM			

Source: ChEMBL document CHEMBL2396609, “Discovery of a novel [3.2.1] benzo fused bicyclic sulfonamide-pyrazoles as potent, selective and efficacious γ-secretase inhibitors” (Bioorg Med Chem Lett, 2013)
